Eight compounds from publication PMC5542026 (Cell, 2017) can be followed below.

Converted amounts (≈) assume the structure as drawn. *1 amine or outer side, *2 acyl side, *3 side chain or, on linkers, in order; H or OH if unused. Where a SMILES comes first, the peptide text is derived from it. Bridges are numbered along the chain shown (N, C = ends). [ ]: non-standard residue; d: D form. The star is where a group is joined. X2 = C[C@H](Oc1ccc([C@H](N[*:1])C(=O)[*:2])cc1)[C@@]1(/C=C/C(=O)[*:3])CO1; X1 = CC(C)[C@H](O)[C@H](C)C(=O)*; aIle = CC[C@@H](C)[C@H](N)C(=O)O; dNMeF = CN[C@H](Cc1ccccc1)C(=O)O; aThr = C[C@H](O)[C@H](N)C(=O)O

Data set [1] concerns E. coli strain D21f2tolC. Kind of data set: Broth-microdilution MIC, wild-type parent. Type of data set: cell-based. To be noted: LB broth, 16 h, growth inhibited by >90%. Background: Broth dilution looks for growth in wells or tubes with falling amounts of substance.
In data set [2] the test system is S. pyogenes C203. The data set is described as follows: Mouse Streptococcus pyogenes peritonitis model. Format: in vivo. In outline: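 Female ICR mice (23–25 g) were acclimatised for one week at 23±2°C and 55±10% humidity. They were infected intraperitoneally with 4×10^3 cfu S. pyogenes C203 in 0.5 ml saline containing 1% peptone. Groups of eight, randomised and unblinded, received 2.5-fold test compound dilutions in 5% dextrose by one of three regimens: i.v. at 10 min and 6 h (total 3.2–50 mg/kg); single i.v. at 10 min; or single s.c. at 10 min (each total 1.024–40 mg/kg).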

In data set [3] the test system is E. coli D21f2tolC with plasmid-encoded RNAP β/β′ derivatives. Kind of data set: E. coli plasmid-based resistance assay. Type of data set: cell-based. The note with it: substitutions β565 Glu→Gly and β681 Met→Lys. In outline:
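E. coli transformants were grown from single colonies in LB with 200 μg/ml ampicillin at 37°C with shaking to OD600 0.4–0.8. They were induced with 1 mM IPTG for 1 h. About 2×10^5 cells were added to wells holding a 2-fold dilution series of test compound in the same medium (final 0 or 25–4000 μg/ml) and incubated 16 h at 37°C with shaking.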

For data set [4], the target named is T1, E. coli RNAP (Escherichia coli, UniProt P0A8T7+P0A8V2). Kind of data set: Nucleotide addition in transcription initiation. Format: biochemical. To be noted: 500 μM PUM. In outline:
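Run per an earlier published protocol, labelled with 5 μM [α32P]UTP (3 Bq/fmol). Reactions contained no inhibitor, the test compound, 2 μM rifampicin or 100 μM lipiarmycin.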

Data set [5] addresses E. coli RNAP core enzyme (Escherichia coli, UniProt P0A8T7+P0A8V2). Kind of data set: Single-nucleotide-addition reactions. Type of data set: biochemical. To be noted: 25 μM PUM; 2.5 μM NTPs. Summed up:
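Elongation complexes were assembled on nucleic-acid scaffolds, annealed 5 min at 95°C and step-cooled to 4°C in 5 mM Tris-HCl pH 7.7, 200 mM NaCl, 10 mM MgCl2. Steps at 37°C: 10 min preincubation, 5 min with compound (0 or 25 μM), 5 min with single NTP.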

In data set [6] the test system is S. pyogenes PUM-resistant mutants. The data set is described as follows: Resistance levels of spontaneous PUM-resistant mutants. Type of data set: cell-based. The note with it: substitutions at β residues 565, 681, and 684, and β′ residue 786.
Data set [7] addresses bacterial RNAP (Escherichia coli, UniProt P0A8T7+P0A8V2). The data set is described as follows: RNAP-inhibitory activity in vitro. Format: biochemical, E. coli; S. aureus; B. subtilis. To be noted: read-out: IC50, inhibition of bacterial RNAP.
The target in data set [8] is T2, E. coli RNAP σ^70 holoenzyme (Escherichia coli, UniProt P0A8T7+P0A8V2). The data set is described as follows: Multiple-nucleotide-addition reactions. Format: biochemical. The note with it: 10 μM NTPs.
Data set [9] relates to Staphylococcus simulans strain M22. The data set is described as follows: Effects on macromolecular synthesis. Format: cell-based. To be noted: PUM 100–200 μM. Summed up:
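Staphylococcus simulans M22 was grown in 0.5x Mueller Hinton II broth at 37°C with shaking to OD600 0.5, then diluted to OD600 0.1–0.2. [2-14C]-thymidine was added at 6 kBq/ml for 15 min, and the culture was split. One half received test compound (final 100–200 μM). Samples taken at 0, 10, 20 and 40 min were quenched in ice-cold 10% TCA/1 M NaCl and held 30–60 min on ice.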

Data set [10] has as its system S. pyogenes strain L49 or S. pneumoniae strain L44. Kind of data set: Checkerboard interaction assays PUM + Rif. Format: cell-based. To be noted: FICI.
The target in data set [11] is T2, E. coli RNAP σ^70 holoenzyme. The data set is described as follows: Formation of RNAP-promoter open complex. Format: biochemical. The note with it: 500 μM PUM.
For data set [12] the target is unchanged. Kind of data set: Nucleotide addition at elevated NTP concentrations. Type of data set: biochemical. The note with it: 6 μM PUM; 10–500 μM varied NTP.
The subject of data set [13] is S. pyogenes Rif-resistant mutants. Kind of data set: Cross-resistance of Rif-resistant mutants to PUM. Type of data set: cell-based. The note with it: Figs. 1B–C,E. Summed up:
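S. pyogenes mutants were selected on Todd Hewitt agar with rifampicin at 0.1–2 μg/ml (1–16x MIC) and sequenced. Thirteen mutants and the isogenic wild-type parent were grown in Todd Hewitt broth at 37°C in 7% CO2/6% O2/4% H2/83% N2 to OD600 0.4–0.8. They were tested by broth microdilution with a 2-fold test compound series (0 or 1.56–100 μg/ml) for 16 h at 37°C. MIC was taken at >90% growth inhibition.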

In data set [14] the test system is E. coli GE-resistant mutants. Kind of data set: Cross-resistance of GE-resistant mutants to PUM. Format: cell-based.
Data set [15] deals with S. pyogenes strain ATCC 12344. Kind of data set: Spontaneous resistance rate, Luria-Delbrück fluctuation assays. Format: cell-based. To be noted: compared with Rif. In outline: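 Luria-Delbrück fluctuation assay. ~1×10^9 cfu S. pyogenes ATCC 12344 per plate were plated on Todd Hewitt agar (1.5% agar) containing 64 or 128 μg/ml test compound, or 1 or 2 μg/ml rifampicin. Colonies were counted after 24 h at 37°C, with at least six independent determinations each.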

Data set [16] has as its system E. coli strain D21f2tolC. The data set is described as follows: MIC on LB agar. Format: cell-based. The note with it: E. coli D21f2tolC plated on LB agar.
Data set [17] has as its system S. pyogenes ATCC 12344. Kind of data set: Broth-microdilution MIC, wild-type parent. Format: cell-based. The note with it: Todd Hewitt broth, 16 h, growth inhibited by >90%.
The target in data set [18] is T1, E. coli RNAP. The data set is described as follows: Nucleotide addition in transcription elongation. Type of data set: biochemical. To be noted: 500 μM PUM. In outline:
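Run per an earlier published protocol. Reactions contained no inhibitor, the test compound, 2 μM rifampicin or 100 μM lipiarmycin as comparator.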

The target in data set [19] is [565Glu→Asp]β-RNAP σ^70 holoenzyme (Escherichia coli, UniProt P0A8T7+P0A8V2, E565D). Kind of data set: Fluorescence-detected transcription assay, mutant RNAP. Type of data set: biochemical, E. coli.
The target of data set [20] is T2, E. coli RNAP σ^70 holoenzyme. The data set is described as follows: Nucleotide addition on standard and U-less cassette templates. The note with it: standard vs U-less cassette template; 0–20 μM PUM. Type of data set: biochemical.
The test system of data set [21] is S. pyogenes and E. coli resistant mutants. The data set is described as follows: Cross-resistance between PUM and Lpm, Myx, Stl, CBR703, Sal. Type of data set: cell-based.
In data set [22] the test system is human serum proteins. Kind of data set: Growth-curve assays in absence and presence of 30% human serum. Format: in vitro ADME.

For `ONC(=Nc1ccccc1)c1cccc(C(F)(F)F)c1` [CBR703], the MICwild-type in data set [1] was found to be 6.25 µg/mL.
`NC(=O)CC[C@@H](C(=O)NC[C@H]1O[C@@H](c2c[nH]c(=O)[nH]c2=O)[C@H](O)[C@@H]1O)N(O)C(=O)CN=C(N)N` [PUM, pseudouridimycin]: in data set [2], the “ED50 (dose yielding 50% survival at 7 days)” value was determined as 9 mg/kg. For the same compound, the “resistance (MIC/MICwild-type)” value in data set [3] is on record as not below 4 x. The “effect on nucleotide addition in transcription initiation” value in [4] is reported as “Inhibition by PUM of nucleotide addition in transcription initiation”. Further, in data set [5], the “nucleotide specificity of inhibition, single-nucleotide addition” value is listed as “inhibits incorporation of U, but not G, A, or C”. The “PUM-resistance (MIC/MICwild-type)” value in data set [6] is reported as not below 4 x. The concentration for half-maximal inhibition (IC50) in data set [7] was 100 nM. The “nucleotide specificity of inhibition, multiple-nucleotide addition” value in [8] is recorded as “inhibits incorporation of U, but not G, A, or C”. In data set [9], the “effect on DNA synthesis ([14C]-thymidine incorporation)” value is given as “little or no inhibition of DNA synthesis”; the “effect on RNA synthesis ([3H]-uridine incorporation)” value was “rapid and strong inhibition of RNA synthesis”; the “effect on protein synthesis ([14C]-isoleucine incorporation)” value is “slower and weaker inhibition of protein synthesis”. Moreover, the “antibacterial activity when co-administered with Rif” value in [10] is on record as “additive antibacterial activity”. Besides, the “effect on formation of catalytically-competent RNAP-promoter open complex, RPo” value in data set [11] is reported as “Absence of inhibition”. For the same compound, the “effect of high NTP concentrations on transcription inhibition” value in [12] is reported as “high concentrations of UTP–but not high concentrations of GTP, ATP, or CTP–overcome transcription inhibition by PUM”. Besides, the MICwild-type in data set [1] turned out to be 400 µg/mL. For the same compound, in data set [13], the “cross-resistance with Rif” value is on record as “no cross-resistance”. In data set [14], the “cross-resistance with GE” value was “partial cross-resistance”. Besides, in [15], the spontaneous resistance rates entry was “an order-of-magnitude lower than those of Rif”. Besides, in data set [16], the “MIC under these conditions” value was approximately 800 µg/mL (≈ 1640 µM). In [17], the MICwild-type turned out to be 6.25 µg/mL. For the same compound, the “effect on nucleotide addition in transcription elongation” value in data set [18] is on record as “Inhibition by PUM of nucleotide addition in transcription elongation”. The “inhibition of purified RNAP containing β565 Glu→Asp” value in data set [19] was “PUM-resistant phenotype”. Further, the “template dependence of transcription inhibition” value in data set [20] was “inhibits transcription only on templates that direct incorporation of U”. Also, the “cross-resistance with Lpm, Myx, Stl, CBR703, and Sal” value in [21] is “does not exhibit cross-resistance”. Besides, the “antibacterial activity in absence versus presence of human serum” value in data set [22] (30% human serum, Fig. 1C rows 1–4) is listed as “Identical results”. Moreover, the unbound fraction in data set [22] (human serum proteins, inferred from 30% human serum assays) is ~ 100%.
As for `CO[C@H]1/C=C/O[C@@]2(C)Oc3c(C)c(O)c4c(O)c(c(/C=N/N5CCN(C)CC5)c(O)c4c3C2=O)NC(=O)/C(C)=C\C=C\[C@H](C)[C@H](O)[C@@H](C)[C@@H](O)[C@@H](C)[C@H](OC(C)=O)[C@@H]1C` [Rif, rifampin], the MICwild-type in [1] came out at 0.20 µg/mL; in data set [17], 0.098 µg/mL.
With `CCCC/C(C)=C/C=C(\C)C(=O)c1c(O)cc([C@H](C)CC/C=C/NC(=O)OC)oc1=O` [myxopyronin B], the MICwild-type worked out at 0.20 µg/mL in data set [1] and 6.25 µg/mL in data set [17].
Consider `CC[C@@H](C)[C@@H]1NC(=O)[C@H](NC(=O)[C@@H](C)[C@@H](O)C(C)C)[C@H](C)OC(=O)[C@H]2COC(=O)CNC(=O)/C=C/[C@@]3(CO3)[C@H](C)Oc3ccc(cc3)[C@H](NC1=O)C(=O)N(C)[C@H](Cc1ccccc1)C(=O)N[C@@H]([C@H](C)O)C(=O)N2` [salinamide A] (X1-[dT][aIle][X2][dNMeF][aThr][dS]; ester 1-C; linker 3-6 via G), for which, in data set [1], the MICwild-type amounted to 0.049 µg/mL.
Turning to `CNC(=O)[C@@H](C)[C@H]1C(=O)/C(=C(O)/C=C/C(C)=C/[C@@H](C)[C@H]2O[C@@]3(C)O[C@H](C=C[C@@]34CO4)[C@@H]2C)C(=O)N1[C@@H]1CC[C@H](O)[C@H](C)O1` [streptolydigin], the MICwild-type in data set [1] and in data set [17] was 3.13 µg/mL each time.
As for GE23077, in data set [1], the MICwild-type is 500 µg/mL.
lipiarmycin A3: the values for the MICwild-type in data set [1] and in [17] were 1.56 µg/mL and 6.25 µg/mL, respectively.

Usually IC50 stands for the midpoint of a concentration-inhibition curve.
